Data reported in ChEMBL document CHEMBL1138555, “N-acylated and N,N'-diacylated imidazolidine-2-thione derivatives and N,N'-diacylated tetrahydropyrimidine-2(1H)-thione analogues: synthesis and antiproliferative activity” (Eur J Med Chem, 2009).

Experiments:
MT4 = assay: Antiproliferative activity against human MT4 cells assessed as reduction of growth by MTT assay; assay type: functional, cell-based
Outline: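 MT-4 lymphoblastoid T cells (ATCC) in RPMI 1640 with 10% FCS, penicillin/streptomycin, checked for mycoplasma. 1 × 10⁴ mock-infected cells per well with serial dilutions from a 100 mM DMSO stock. Incubated 4 days at 37 °C, viable cells counted by MTT. IC50 versus untreated controls by linear regression. Mean of three separate experiments.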

HCT-116 = assay: Growth inhibition of human HCT116 cells after 48 hrs by sulforhodamine B assay; assay type: functional; conditions: HCT-116, 48 h
Outline: (§1)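 NCI screen panel. Five 10-fold concentrations from 10^-4 to 10^-8 M. Exposure for the last 48 h of a 72 h incubation. Growth estimated by sulforhodamine B protein assay. GI50 is the concentration giving 50% growth inhibition. Where that level was not reached or was exceeded, the value is given as above or below the highest or lowest concentration tested.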

UACC-62 = assay: Growth inhibition of human UACC62 cells after 48 hrs by sulforhodamine B assay; assay type: functional; conditions: UACC-62, 48 h
Outline: (§2)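 NCI in vitro panel screen. Compounds tested at five 10-fold dilutions, 10^-4 to 10^-8 M. Cells in 96-well plates were exposed for the last 48 h of a 72 h incubation. Viability/growth was read by sulforhodamine B protein assay. GI50 is the concentration giving 50% growth inhibition. Values beyond the tested range are reported as greater or less than the maximum or minimum concentration.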

MOLT-4 = assay: Growth inhibition of human MOLT4 cells after 48 hrs by sulforhodamine B assay; assay type: functional; conditions: MOLT-4, 48 h; outline: as §1
HL-60(TB) = assay: Growth inhibition of human HL-60(TB) cells after 48 hrs by sulforhodamine B assay; assay type: functional; conditions: HL-60, 48 h
Outline: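 NCI 60-cell-line screen protocol: cells exposed to compound at five 10-fold dilutions from 10^-4 to 10^-8 M for the last 48 h of a 72 h incubation. Sulforhodamine B protein assay estimated viability/growth. GI50 (50% growth inhibition) derived; where not reached or exceeded, reported as greater or less than the highest or lowest concentration tested.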

HT-29 = assay: Growth inhibition of human HT-29 cells after 48 hrs by sulforhodamine B assay; assay type: functional; conditions: HT-29, 48 h; outline: as §1
K562 = assay: Growth inhibition of human K562 cells after 48 hrs by sulforhodamine B assay; assay type: functional; conditions: K562, 48 h; outline: as §1
COLO 205 = assay: Growth inhibition of human COLO205 cells after 48 hrs by sulforhodamine B assay; assay type: functional; conditions: COLO 205, 48 h; outline: as §1
U-251 = assay: Growth inhibition of human U251 cells after 48 hrs by sulforhodamine B assay; assay type: functional; conditions: U-251, 48 h; outline: as §2
SK-MEL-5 = assay: Growth inhibition of human SK-MEL-5 cells after 48 hrs by sulforhodamine B assay; assay type: functional; conditions: SK-MEL-5, 48 h; outline: as §1
SNB-19 = assay: Growth inhibition of human SNB19 cells after 48 hrs by sulforhodamine B assay; assay type: functional; conditions: SNB-19, 48 h; outline: as §2
DU-145 = assay: Growth inhibition of human DU145 cells after 48 hrs by sulforhodamine B assay; assay type: functional; conditions: DU-145, 48 h; outline: as §1
CAKI-1 = assay: Growth inhibition of human Caki1 cells after 48 hrs by sulforhodamine B assay; assay type: functional; conditions: CAKI-1, 48 h; outline: as §1
IGROV-1 = assay: Growth inhibition of human IGROV1 cells after 48 hrs by sulforhodamine B assay; assay type: functional; conditions: IGROV-1, 48 h; outline: as §1
NCI/ADR-RES = assay: Growth inhibition of human NCI/ADR-RES cells after 48 hrs by sulforhodamine B assay; assay type: functional; outline: as §1
PC-3 = assay: Growth inhibition of human PC3 cells after 48 hrs by sulforhodamine B assay; assay type: functional; conditions: PC-3, 48 h; outline: as §1
Malme-3M = assay: Growth inhibition of human MALME-3M cells after 48 hrs by sulforhodamine B assay; assay type: functional; outline: as §1
RXF 393 = assay: Growth inhibition of human RXF393 cells after 48 hrs by sulforhodamine B assay; assay type: functional; conditions: RXF 393, 48 h; outline: as §1
M14 = assay: Growth inhibition of human M14 cells after 48 hrs by sulforhodamine B assay; assay type: functional; conditions: M14, 48 h; outline: as §1
LOX IMVI = assay: Growth inhibition of human LOXIMVI cells after 48 hrs by sulforhodamine B assay; assay type: functional; outline: as §1
SK-OV-3 = assay: Growth inhibition of human SKOV3 cells after 48 hrs by sulforhodamine B assay; assay type: functional; conditions: SK-OV-3, 48 h; outline: as §1
SW-620 = assay: Growth inhibition of human SW620 cells after 48 hrs by sulforhodamine B assay; assay type: functional; conditions: SW-620, 48 h; outline: as §2
A549 = assay: Growth inhibition of human A549 cells after 48 hrs by sulforhodamine B assay; assay type: functional; conditions: A549, 48 h; outline: as §1
OVCAR-8 = assay: Growth inhibition of human OVCAR8 cells after 48 hrs by sulforhodamine B assay; assay type: functional; conditions: OVCAR-8, 48 h; outline: as §1
EKVX = assay: Growth inhibition of human EKVX cells after 48 hrs by sulforhodamine B assay; assay type: functional; outline: as §1
HCT-15 = assay: Growth inhibition of human HCT15 cells after 48 hrs by sulforhodamine B assay; assay type: functional; conditions: HCT-15, 48 h; outline: as §1
HOP-62 = assay: Growth inhibition of human HOP62 cells after 48 hrs by sulforhodamine B assay; assay type: functional; conditions: HOP-62, 48 h; outline: as §1
NCI-H460 = assay: Growth inhibition of human NCI-H460 cells after 48 hrs by sulforhodamine B assay; assay type: functional; conditions: NCI-H460, 48 h; outline: as §1
SF-295 = assay: Growth inhibition of human SF295 cells after 48 hrs by sulforhodamine B assay; assay type: functional; conditions: SF-295, 48 h; outline: as §1
NCI-H23 = assay: Growth inhibition of human NCI-H23 cells after 48 hrs by sulforhodamine B assay; assay type: functional; conditions: NCI-H23, 48 h; outline: as §1
SK-MEL-2 = assay: Growth inhibition of human SK-MEL-2 cells after 48 hrs by sulforhodamine B assay; assay type: functional; conditions: SK-MEL-2, 48 h; outline: as §1
SN12C = assay: Growth inhibition of human SN12C cells after 48 hrs by sulforhodamine B assay; assay type: functional; outline: as §2
BT-549 = assay: Growth inhibition of human BT549 cells after 48 hrs by sulforhodamine B assay; assay type: functional; conditions: BT-549, 48 h; outline: as §1
OVCAR-3 = assay: Growth inhibition of human OVCAR-3 cells after 48 hrs by sulforhodamine B assay; assay type: functional; conditions: OVCAR-3, 48 h; outline: as §1
UACC-257 = assay: Growth inhibition of human UACC257 cells after 48 hrs by sulforhodamine B assay; assay type: functional; conditions: UACC-257, 48 h; outline: as §2
ACHN = assay: Growth inhibition of human ACHN cells after 48 hrs by sulforhodamine B assay; assay type: functional; outline: as §1
UO-31 = assay: Growth inhibition of human UO31 cells after 48 hrs by sulforhodamine B assay; assay type: functional; conditions: UO-31, 48 h; outline: as §2
SNB-75 = assay: Growth inhibition of human SNB75 cells after 48 hrs by sulforhodamine B assay; assay type: functional; conditions: SNB-75, 48 h; outline: as §2
KM12 = assay: Growth inhibition of human KM12 cells after 48 hrs by sulforhodamine B assay; assay type: functional; conditions: KM12, 48 h; outline: as §1
HOP-92 = assay: Growth inhibition of human HOP92 cells after 48 hrs by sulforhodamine B assay; assay type: functional; conditions: HOP-92, 48 h; outline: as §1
[1] = Growth inhibition of human […] cells after 48 hrs by sulforhodamine B assay; assay type: functional; outline: as §1
OVCAR-4 = assay: Growth inhibition of human OVCAR4 cells after 48 hrs by sulforhodamine B assay; assay type: functional; conditions: OVCAR-4, 48 h; outline: as §1
SK-MEL-28 = assay: Growth inhibition of human SK-MEL-28 cells after 48 hrs by sulforhodamine B assay; assay type: functional; conditions: SK-MEL-28, 48 h; outline: as §1
MDA-MB-435 = assay: Growth inhibition of human MDA-MB-435 cells after 48 hrs by sulforhodamine B assay; assay type: functional; conditions: MDA-MB-435, 48 h; outline: as §1
SR = assay: Growth inhibition of human SR cells after 48 hrs by sulforhodamine B assay; assay type: functional; outline: as §2
TK-10 = assay: Growth inhibition of human TK10 cells after 48 hrs by sulforhodamine B assay; assay type: functional; conditions: TK-10, 48 h; outline: as §2
786-0 = assay: Growth inhibition of human 786-0 cells after 48 hrs by sulforhodamine B assay; assay type: functional; conditions: 786-0, 48 h; outline: as §1
NCI-H322M = assay: Growth inhibition of human NCI-H322M cells after 48 hrs by sulforhodamine B assay; assay type: functional; outline: as §1
MDA-MB-231 = assay: Growth inhibition of human MDA-MB-231 cells after 48 hrs by sulforhodamine B assay; assay type: functional; conditions: MDA-MB-231, 48 h; outline: as §1

SMILES: CC(=O)N1CCN(C=O)C1=S
- IC50 (MT4): > 100 µM

SMILES: O=CN1CCN(C(=O)c2ccccc2)C1=S
- IC50 (MT4): 12 µM

SMILES: Cc1ccc(C(=O)N2CCCN(C(=O)c3ccc(C)cc3)C2=S)cc1
- IC50 (MT4): > 100 µM

SMILES: Cc1ccc(C(=O)N2CCN(C(=O)c3ccc(C)cc3)C2=S)cc1
- IC50 (MT4): 35 µM

SMILES: CC(=O)N1CCN(C(C)=O)C1=S
- IC50 (MT4): > 100 µM

SMILES: Cc1ccc(C(=O)N2CCN(C=O)C2=S)cc1
- IC50 (MT4): 31 µM

SMILES: O=C(c1ccc(Cl)cc1)N1CCCN(C(=O)c2ccc(Cl)cc2)C1=S
- IC50 (MT4): 38 µM

SMILES: CC(C)(C)c1ccc(C(=O)N2CCN(C(=O)c3ccc(C(C)(C)C)cc3)C2=S)cc1
- IC50 (MT4): > 100 µM

SMILES: O=C(c1ccc(Cl)c([N+](=O)[O-])c1)N1CCN(C(=O)c2ccc(Cl)c([N+](=O)[O-])c2)C1=S
- IC50 (MT4): 11 µM

SMILES: O=C(c1cccc([N+](=O)[O-])c1)N1CCN(C(=O)c2cccc([N+](=O)[O-])c2)C1=S
- IC50 (MT4): > 100 µM

SMILES: O=C(c1ccccc1)N1CCN(C(=O)c2ccccc2)C1=S
- IC50 (MT4): 94 µM

SMILES: O=C(c1ccc(Cl)cc1Cl)N1CCCN(C(=O)c2ccc(Cl)cc2Cl)C1=S
- IC50 (MT4): > 100 µM

SMILES: Cc1ccccc1C(=O)N1CCN(C(=O)c2ccccc2C)C1=S
- IC50 (MT4): > 100 µM

SMILES: O=C(C(=CN1CCN(C(=O)c2ccco2)C1=S)C(=O)c1ccccc1)c1ccccc1
- GI50 (HCT-116): 7.9 µM
- GI50 (UACC-62): 6.9 µM
- GI50 (MOLT-4): 15.2 µM
- GI50 (HL-60(TB)): 9.9 µM
- GI50 (HT-29): 16.9 µM
- GI50 (K562): 3.2 µM
- GI50 (COLO 205): 20 µM
- GI50 (U-251): 2.7 µM
- GI50 (SK-MEL-5): 10.9 µM
- GI50 (SNB-19): 29.2 µM
- GI50 (DU-145): 12.4 µM
- GI50 (CAKI-1): 7 µM
- GI50 (IGROV-1): 5.6 µM
- GI50 (NCI/ADR-RES): 9.2 µM
- GI50 (PC-3): 23.6 µM
- GI50 (Malme-3M): 3.1 µM
- GI50 (RXF 393): 5.8 µM
- GI50 (M14): 7 µM
- GI50 (LOX IMVI): 1.2 µM
- GI50 (SK-OV-3): 41.8 µM
- GI50 (SW-620): 8.7 µM
- GI50 (A549): 11.3 µM
- GI50 (OVCAR-8): 16.2 µM
- GI50 (EKVX): 8.1 µM
- GI50 (HCT-15): 2.6 µM
- GI50 (HOP-62): 15.9 µM
- GI50 (NCI-H460): 2.4 µM
- GI50 (SF-295): 11.1 µM
- GI50 (NCI-H23): 7 µM
- GI50 (SK-MEL-2): 12.1 µM
- GI50 (SN12C): 6.1 µM
- GI50 (BT-549): 10 µM
- GI50 (OVCAR-3): 7.3 µM
- GI50 (UACC-257): 11.7 µM
- GI50 (ACHN): 5.8 µM
- GI50 (UO-31): 8.7 µM
- GI50 (SNB-75): 27.4 µM
- GI50 (KM12): 2.3 µM
- GI50 (HOP-92): 27 µM
- GI50 [1]: 8.4 µM
- GI50 (OVCAR-4): 16.1 µM
- GI50 (SK-MEL-28): 17.8 µM
- GI50 (MDA-MB-435): 7.2 µM
- IC50 (MT4): 7 µM
- GI50 (SR): 1.3 µM
- GI50 (TK-10): 6.9 µM
- GI50 (786-0): 8.2 µM
- GI50 (NCI-H322M): 2.2 µM
- GI50 (MDA-MB-231): 7.4 µM

SMILES: CC(C)(C)C(=O)/C(C#N)=C/N1CCN(C(=O)c2ccco2)C1=S
- IC50 (MT4): 14 µM

SMILES: O=C(c1ccco1)N1CCCN(C(=O)c2ccco2)C1=S
- IC50 (MT4): 36 µM

SMILES: O=C(c1ccc(Cl)c(Cl)c1)N1CCCN(C(=O)c2ccc(Cl)c(Cl)c2)C1=S
- IC50 (MT4): 72 µM
